Data from ChEMBL document CHEMBL4261527, “Benzylsulfanyl benzo-heterocycle amides and hydrazones as new agents against drug-susceptible and resistant Mycobacterium tuberculosis” (Medchemcomm, 2017).
Converted amounts (≈) assume the structure as drawn.

How the values were obtained:
[1] = test system: Mycobacterium tuberculosis; assay: Antimycobacterial activity against drug-susceptible Mycobacterium tuberculosis clinical isolate; format: functional
Outline: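 Clinical isolates coded 960 (drug-susceptible), 330 (MDR) and 431 (XDR); MIC reported in μM.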

[2] = test system: Mycobacterium tuberculosis; assay: Antimycobacterial activity against Mycobacterium tuberculosis H37Rv ATCC 27294 measured after 7 days by microplate alamar blue assay; format: functional; details: H37Rv ATCC 27294, 168 h
Outline: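 Mtb H37Rv (ATCC 27294) grown in Middlebrook 7H12 broth; MIC read by Microplate Alamar Blue Assay (MABA).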

[3] = Stability in human liver microsomes assessed as parent compound remaining after 60 mins by LC-MS/MS analysis; format: ADME, microsome; details: read-out: Stability
Outline: (§1)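 Compound incubated with human liver microsomes; percent remaining measured at 15, 30 and 60 min, relative to the amount at 0 min taken as 100%.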

[4] = test system: Mycobacterium tuberculosis; assay: Antimycobacterial activity against p-aminosalicyclic acid-resistant Mycobacterium tuberculosis ATCC 35821 by resazurin dye based fluorimetric method; format: functional
[5] = Cytotoxicity against African green monkey Vero cells assessed as cell viability at 0.078 ug/ml after 72 hrs by CCK8 assay (reference value: 100%); format: cell-based; details: chlorocebus sabaeus, read-out: Activity
Outline: (§2)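 Vero cells exposed to 0.01–20 μg/mL compound; vehicle control 0.625% DMSO set as 100%. Result given as percent cell viability.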

[6] = Cytotoxicity against African green monkey Vero cells assessed as cell viability at 0.01 ug/ml after 72 hrs by CCK8 assay (reference value: 100%); format: cell-based; details: chlorocebus sabaeus, read-out: Activity; outline: as §2
[7] = Cytotoxicity against African green monkey Vero cells assessed as cell viability at 1.25 ug/ml after 72 hrs by CCK8 assay (reference value: 100%); format: cell-based; details: chlorocebus sabaeus, read-out: Activity; outline: as §2
[8] = Stability in human liver microsomes assessed as parent compound remaining after 15 mins by LC-MS/MS analysis; format: ADME, microsome; details: read-out: Stability; outline: as §1
[9] = Cytotoxicity against African green monkey Vero cells assessed as cell viability at 10 ug/ml after 72 hrs by CCK8 assay (reference value: 100%); format: cell-based; details: chlorocebus sabaeus, read-out: Activity; outline: as §2
[10] = Cytotoxicity against African green monkey Vero cells assessed as cell viability at 0.156 ug/ml after 72 hrs by CCK8 assay (reference value: 100%); format: cell-based; details: chlorocebus sabaeus, read-out: Activity; outline: as §2
[11] = Cytotoxicity against African green monkey Vero cells assessed as cell viability at 0.312 ug/ml after 72 hrs by CCK8 assay (reference value: 100%); format: cell-based; details: chlorocebus sabaeus, read-out: Activity; outline: as §2
[12] = Stability in human liver microsomes assessed as parent compound remaining after 30 mins by LC-MS/MS analysis; format: ADME, microsome; details: read-out: Stability; outline: as §1
[13] = Cytotoxicity against African green monkey Vero cells assessed as cell viability at 20 ug/ml after 72 hrs by CCK8 assay (reference value: 100%); format: cell-based; details: chlorocebus sabaeus, read-out: Activity; outline: as §2
[14] = Cytotoxicity against African green monkey Vero cells assessed as cell viability at 0.02 ug/ml after 72 hrs by CCK8 assay (reference value: 100%); format: cell-based; details: chlorocebus sabaeus, read-out: Activity; outline: as §2
[15] = Cytotoxicity against African green monkey Vero cells assessed as cell viability at 2.5 ug/ml after 72 hrs by CCK8 assay (reference value: 100%); format: cell-based; details: chlorocebus sabaeus, read-out: Activity; outline: as §2
[16] = Cytotoxicity against African green monkey Vero cells assessed as cell viability at 5 ug/ml after 72 hrs by CCK8 assay (reference value: 100%); format: cell-based; details: chlorocebus sabaeus, read-out: Activity; outline: as §2
[17] = Cytotoxicity against African green monkey Vero cells assessed as cell viability at 0.039 ug/ml after 72 hrs by CCK8 assay (reference value: 100%); format: cell-based; details: chlorocebus sabaeus, read-out: Activity; outline: as §2
[18] = Cytotoxicity against African green monkey Vero cells assessed as cell viability at 0.625 ug/ml after 72 hrs by CCK8 assay (reference value: 100%); format: cell-based; details: chlorocebus sabaeus, read-out: Activity; outline: as §2

Compound: CO[C@H]1/C=C/O[C@@]2(C)Oc3c(C)c(O)c4c(O)c(c(/C=N/N5CCN(C)CC5)c(O)c4c3C2=O)NC(=O)/C(C)=C\C=C\[C@H](C)[C@H](O)[C@@H](C)[C@@H](O)[C@@H](C)[C@H](OC(C)=O)[C@@H]1C [RIFAMPIN]
- MIC [1]: 0.07 µM (≈ 0.0576 µg/mL)
- MIC [2]: 0.08 µM (≈ 0.0658 µg/mL)

Compound: O=[N+]([O-])c1cn2c(n1)OC[C@@H](OCc1ccc(OC(F)(F)F)cc1)C2 [PRETOMANID]
- MIC [2]: 0.44 µM (≈ 0.158 µg/mL)

Compound: O=C(N/N=C/c1ccc(CSc2nc3ccccc3[nH]2)cc1)c1ccncc1
- remaining at 1 h [3]: 44.6%
- MIC [4]: 0.312 µg/mL (≈ 0.805 µM)
- viability at 72 h, 0.078 ug/ml [5]: 116%
- viability at 72 h, 0.01 ug/ml [6]: 119%
- viability at 72 h, 1.25 ug/ml [7]: 119%
- remaining at 0.25 h [8]: 76.5%
- viability at 72 h, 10 ug/ml [9]: 107%
- viability at 72 h, 0.156 ug/ml [10]: 115%
- viability at 72 h, 0.312 ug/ml [11]: 111%
- remaining at 0.5 h [12]: 62%
- viability at 72 h, 20 ug/ml [13]: 107%
- viability at 72 h, 0.02 ug/ml [14]: 116%
- viability at 72 h, 2.5 ug/ml [15]: 114%
- viability at 72 h, 5 ug/ml [16]: 113%
- viability at 72 h, 0.039 ug/ml [17]: 115%
- viability at 72 h, 0.625 ug/ml [18]: 112%
- MIC [1]: 0.2 µM (≈ 0.0775 µg/mL)
- MIC [2]: 0.23 µM (≈ 0.0891 µg/mL)

Compound: O=C(N/N=C/c1ccc(CSc2nc3ccccc3s2)cc1)c1ccncc1
- remaining at 1 h [3]: 34%
- MIC [4]: 0.625 µg/mL (≈ 1.55 µM)
- viability at 72 h, 0.078 ug/ml [5]: 99%
- viability at 72 h, 0.01 ug/ml [6]: 97%
- viability at 72 h, 1.25 ug/ml [7]: 103%
- remaining at 0.25 h [8]: 76.3%
- viability at 72 h, 10 ug/ml [9]: 96%
- viability at 72 h, 0.156 ug/ml [10]: 97%
- viability at 72 h, 0.312 ug/ml [11]: 98%
- remaining at 0.5 h [12]: 57.2%
- viability at 72 h, 20 ug/ml [13]: 91%
- viability at 72 h, 0.02 ug/ml [14]: 103%
- viability at 72 h, 2.5 ug/ml [15]: 101%
- viability at 72 h, 5 ug/ml [16]: 103%
- viability at 72 h, 0.039 ug/ml [17]: 99%
- viability at 72 h, 0.625 ug/ml [18]: 94%
- MIC [1]: 0.2 µM (≈ 0.0809 µg/mL)
- MIC [2]: 0.24 µM (≈ 0.0971 µg/mL)

Compound: COc1c(N2C[C@@H]3CCCN[C@@H]3C2)c(F)cc2c(=O)c(C(=O)O)cn(C3CC3)c12 [MOXIFLOXACIN]
- MIC [2]: 0.5 µM (≈ 0.201 µg/mL)

Compound: O=C(NCc1ccc(CSc2nc3ccccc3s2)cc1)c1ccncc1
- MIC [2]: > 128 µM

Compound: O=C(NCc1ccc(CSc2nc3ccccc3[nH]2)cc1)c1cccnc1
- MIC [2]: 60.3 µM (≈ 22.6 µg/mL)

Compound: O=C(N/N=C/c1ccc(CSc2nc3ccccc3o2)cc1)c1cccnc1
- MIC [2]: 24.8 µM (≈ 9.63 µg/mL)

Compound: O=C(NCc1ccc(CSc2nc3ccccc3o2)cc1)c1ccncc1
- MIC [1]: 16 µM (≈ 6.01 µg/mL)
- MIC [2]: 0.9 µM (≈ 0.338 µg/mL)

Compound: O=C(NCc1ccc(CSc2nc3ccccc3s2)cc1)c1cccnc1
- MIC [2]: > 128 µM

Compound: O=C(NCc1ccc(CSc2nc3ccccc3[nH]2)cc1)c1ccncc1
- MIC [2]: 120 µM (≈ 45.1 µg/mL)

Compound: O=C(NCc1ccc(CSc2nc3ccccc3o2)cc1)c1cccnc1
- MIC [2]: 58.2 µM (≈ 21.9 µg/mL)

Compound: CN[C@@H]1[C@H](O[C@H]2[C@H](O[C@H]3[C@H](O)[C@@H](O)[C@H](N=C(N)N)[C@@H](O)[C@@H]3N=C(N)N)O[C@@H](C)[C@]2(O)C=O)O[C@@H](CO)[C@H](O)[C@H]1O [STREPTOMYCIN]
- MIC [2]: 0.48 µM (≈ 0.279 µg/mL)

Compound: NNC(=O)c1ccncc1 [ISONIAZID]
- MIC [1]: 0.5 µM (≈ 0.0686 µg/mL)
- MIC [2]: 0.81 µM (≈ 0.111 µg/mL)

Compound: O=C(N/N=C/c1ccc(CSc2nc3ccccc3o2)cc1)c1ccncc1
- remaining at 1 h [3]: 66.6%
- MIC [4]: 0.312 µg/mL (≈ 0.803 µM)
- viability at 72 h, 0.078 ug/ml [5]: 119%
- viability at 72 h, 0.01 ug/ml [6]: 127%
- viability at 72 h, 1.25 ug/ml [7]: 123%
- remaining at 0.25 h [8]: 90.1%
- viability at 72 h, 10 ug/ml [9]: 130%
- viability at 72 h, 0.156 ug/ml [10]: 122%
- viability at 72 h, 0.312 ug/ml [11]: 120%
- remaining at 0.5 h [12]: 76.5%
- viability at 72 h, 20 ug/ml [13]: 109%
- viability at 72 h, 0.02 ug/ml [14]: 127%
- viability at 72 h, 2.5 ug/ml [15]: 123%
- viability at 72 h, 5 ug/ml [16]: 123%
- viability at 72 h, 0.039 ug/ml [17]: 127%
- viability at 72 h, 0.625 ug/ml [18]: 118%
- MIC [1]: 0.2 µM (≈ 0.0777 µg/mL)
- MIC [2]: 0.24 µM (≈ 0.0932 µg/mL)

Compound: COc1cc(/C=N/NC(=O)c2ccncc2)ccc1O [FTIVAZIDE]
- MIC [4]: 0.312 µg/mL (≈ 1.15 µM)
- viability at 72 h, 0.078 ug/ml [5]: 114%
- viability at 72 h, 0.01 ug/ml [6]: 95%
- viability at 72 h, 1.25 ug/ml [7]: 105%
- viability at 72 h, 10 ug/ml [9]: 95%
- viability at 72 h, 0.156 ug/ml [10]: 96%
- viability at 72 h, 0.312 ug/ml [11]: 103%
- viability at 72 h, 20 ug/ml [13]: 90%
- viability at 72 h, 0.02 ug/ml [14]: 105%
- viability at 72 h, 2.5 ug/ml [15]: 110%
- viability at 72 h, 5 ug/ml [16]: 100%
- viability at 72 h, 0.625 ug/ml [18]: 100%
- MIC [1]: 0.25 µM (≈ 0.0678 µg/mL)

Compound: O=C(N/N=C/c1ccc(CSc2nc3ccccc3s2)cc1)c1cccnc1
- MIC [2]: > 128 µM

Compound: O=C(N/N=C/c1ccc(CSc2nc3ccccc3[nH]2)cc1)c1cccnc1
- MIC [2]: 114 µM (≈ 44.3 µg/mL)
